The values below come from ChEMBL document CHEMBL2311534, “Synthesis and antiplasmodial evaluation of novel (4-aminobutyloxy)quinolines” (Bioorg Med Chem Lett, 2013).

For data set [1], the system named is Plasmodium falciparum. The data set can be described thus: Antiplasmodial activity against erythrocyte form of chloroquine-sensitive Plasmodium falciparum D10 by parasite lactate dehydrogenase assay. The data set is classed as functional, organism-based. The method in brief:
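Asexual erythrocyte-stage cultures were maintained by a modified Trager–Jensen method. Samples were made as 20 mg/mL stocks in 100% DMSO and diluted in complete medium. The top test concentration was 100 µg/mL, with twofold serial dilution to 10 concentrations (lowest 0.2 µg/mL). Growth was read by parasite lactate dehydrogenase assay in triplicate on one occasion. IC50 came from full dose-response curves.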

In data set [2] the test system is Plasmodium falciparum. As to the kind of experiment: Resistance index, ratio of IC50 for chloroquine-resistant Plasmodium falciparum Dd2 to IC50 for chloroquine-sensitive Plasmodium falciparum D10. The format is functional.
The subject of data set [3] is CHO. As to the kind of experiment: Cytotoxicity against CHO cells by MTT assay. The data set is classed as cell-based. Particulars: Cricetulus griseus. The method, boiled down: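 CHO cell growth and survival was read colorimetrically with MTT. Samples were diluted in complete medium on the day of testing as 10-fold serial dilutions to 6 concentrations (100 down to 0.001 µg/mL). Emetine served as reference. Tests were run in triplicate on one occasion. IC50 was obtained by non-linear dose-response curve fitting.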
(In general: Tetrazolium dyes change colour on reduction, which living cells bring about.)

For data set [4], the system named is Plasmodium falciparum. As to the kind of experiment: Antiplasmodial activity against erythrocyte form of chloroquine-resistant Plasmodium falciparum Dd2 by parasite lactate dehydrogenase assay. The format is functional, organism-based. The method in brief: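 Continuous culture of asexual erythrocyte stages (modified Trager–Jensen); growth read by parasite lactate dehydrogenase assay (modified Makler). Samples from 20 mg/mL DMSO stock, diluted in complete medium; full dose-response, twofold serial dilutions from 100 µg/mL to 0.2 µg/mL (10 concentrations); chloroquine reference. Triplicate on one occasion; IC50 from non-linear curve fitting.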

A short description of data set [5]: Selectivity index, ratio of IC50 for CHO cells to IC50 for chloroquine-sensitive Plasmodium falciparum D10. Particulars: hamster, read-out: Ratio IC50. The data set is classed as toxicity, cell-based. The method in brief:
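Computed as IC50 from the CHO MTT assay divided by IC50 from the D10 pLDH assay. Both IC50 values came from full dose-response curves, each run in triplicate on one occasion.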

For `CCN(CC)CCC(C)COc1c(I)cc(Cl)c2cccnc12` (configuration not stated), the IC50 – broadly, the concentration that inhibits the measured activity by half – in data set [1] stood at 13 µM.
On to `Cc1ccc2c(Cl)cc(Cl)c(OCC(C)CCNCc3ccc(Cl)cc3)c2n1` (configuration not stated), for which the “Ratio IC50” value in data set [2] is 0.11. The IC50 in data set [3] came to 4.11 µM; in data set [4], 0.26 µM; in data set [1] it was 2.44 µM. The selectivity ratio in data set [5] turned out to be 2.
`CCN(CC)CCCCOc1ccc(Cl)c2cccnc12` gave an IC50 in data set [1] of 17.2 µM.
As to `CCN(CC)CCC(C)Cc1cc(Cl)c2cccnc2c1O` (configuration not stated), the “Ratio IC50” value in data set [2] is 0.15. The IC50 in data set [3] came out at 4.8 µM; in data set [4] it was 0.15 µM; in data set [1], 1.01 µM. Also, the selectivity ratio in data set [5] was found to be 5.
Turning to `CC(CCNCc1ccc(Cl)cc1)COc1cccc2cccnc12` (configuration not stated), the midpoint of inhibition in data set [1], the IC50, lay at 5.64 µM.
The compound `CC(CCNCc1ccc(Cl)cc1)COc1cccc2ncccc12` (configuration not stated) returned an IC50 in data set [1] of 23.1 µM.
Same read-out and setting: in the case of `CCN(CC)CCC(C)COc1c(Br)cc(Br)c2cccnc12` (configuration not stated) it was 8.65 µM; in that of `CCN(CC)CCCCOc1c(I)cc(Cl)c2cccnc12`, 9.02 µM.
`CCN(CC)CCC(C)COc1c(Cl)cc(Cl)c2cccnc12` (configuration not stated) had an IC50 in data set [1] of 8.08 µM.
Regarding `CC[C@H]1CN2CCc3cc(OC)c(OC)cc3[C@@H]2C[C@@H]1C[C@H]1NCCc2cc(OC)c(OC)cc21` [EMETINE], in data set [3], the IC50 stood at 0.17 µM.
In data set [1], `CCN(CC)CCCCOc1ccc2ncccc2c1` came in with a concentration for half-maximal inhibition (IC50) of 6.02 µM.
Same read-out and setting: next, `CCN(CC)CCC(C)COc1cccc2cccnc12` (configuration not stated): 100 µM; `CCN(CC)CCC(C)COc1c(I)cc(I)c2cccnc12` (configuration not stated): 13.9 µM.
Turning to `Clc1ccc(CNCCCCOc2cccc3ncccc23)cc1`, the IC50 in data set [3] was 237 µM; in data set [1] it was 7.01 µM. In data set [5], the selectivity ratio was found to be 34.
As to `CCN(CC)CCC(C)COc1c(Cl)cc(Cl)c2ccc(C)nc12` (configuration not stated), the “Ratio IC50” value in data set [2] stood at 0.17. For the same compound, the IC50 was 224 µM in data set [3], 0.68 µM in data set [4] and 3.95 µM in data set [1]. The selectivity ratio in data set [5] is 57.
For `CC(CCNCc1ccc(Cl)cc1)COc1c(I)cc(I)c2cccnc12` (configuration not stated), the IC50 in data set [1] was 9.15 µM.
In data set [1], `CCN(CC)CCCCOc1cccc2ncccc12` yielded an IC50 of 10.2 µM.
Still for that read-out and setting: next, `Clc1ccc(CNCCCCOc2ccc(Cl)c3cccnc23)cc1`: 9.99 µM.
For `Clc1ccc(CNCCCCOc2ccc3ncccc3c2)cc1`, the IC50 in data set [3] was 211 µM; in data set [4] it was over 1 µM; in data set [1], 7.29 µM. Moreover, the selectivity ratio in data set [5] came out at 29.
With `CCN(CC)CCCCOc1cccc2cccnc12`, half-maximal inhibition in data set [1] (IC50) was put at 49.2 µM.
